Data taken from ChEMBL document CHEMBL1132658, “Second-generation peptidomimetic inhibitors of protein farnesyltransferase demonstrating improved cellular potency and significant in vivo efficacy” (J Med Chem, 1999).

Columns and labels:
[1] = Area under the curve during systemic administration; format: ADME; set-up: concentration or dose not given beside the values; conditions: other: systemic administration
[2] = Biological half-life in the rat; format: ADME, organism-based; conditions: in vivo
Procedure, shortened: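 Half-life determined after intravenous dosing in rats.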

[3] = Portal vein area under the curve after intraduodenal administration; set-up: concentration or dose not given beside the values
NIH3T3 = experiment: In Vitro inhibition of Ha-Ras procession by using subconfluent NIH3T3 ras-transformed cells; format: functional; conditions: Mus musculus, read-out: ED50 (the source's name)
[4] = target: Protein farnesyltransferase (Bos taurus, UniProt P29702+P49355); experiment: In vitro inhibition of farnesyltransferase purified from bovine brain using scintillation proximity assay

Row | Compound | AUC [1] [ng·h/mL] | half-life [2] [min] | AUC [3] [ng·h/mL] | EC50 (NIH3T3) [nM] | IC50 [4] [nM]
1 | CSCC[C@H](NC(=O)c1ccc(CN(Cc2ccccc2)c2cccnc2)cc1-c1ccccc1C)C(=O)O | 500 | 49.8 | 3000 | 13 | 0.1
2 | CSCC[C@H](NC(=O)c1ccc(CN(C(=O)Cc2ccccc2)c2cccnc2)cc1-c1ccccc1C)C(=O)O | – | – | – | > 1000 | 39
3 | CCCCCc1cc(C(=O)N[C@@H](CCSC)C(=O)O)c(-c2ccccc2C)cc1COc1cccnc1 | – | – | – | 1000 | 2
4 | CSCC[C@H](NC(=O)c1ccc(CN(Cc2ccccc2)Cc2cncs2)cc1-c1ccccc1C)C(=O)O | 1600 | < 24 | 3200 | 300 | 0.4
5 | CSCC[C@H](NC(=O)c1cc(Cc2ccccc2)c(COc2cccnc2)cc1-c1ccccc1C)C(=O)O | – | – | – | > 1000 | 1
6 | CSCC[C@H](NC(=O)c1cc(-c2cccs2)c(COc2cccnc2)cc1-c1ccccc1C)C(=O)O | – | – | – | – | 510
7 | CCc1cc(C(=O)N[C@@H](CCSC)C(=O)O)c(-c2ccccc2C)cc1COc1cccnc1 | – | – | – | < 10000 | 11
8 | CSCC[C@H](NC(=O)c1ccc(CN(Cc2cc(F)cc(F)c2)Cc2cncs2)cc1-c1ccccc1C)C(=O)O | 300 | 67.8 | 2400 | 500 | 0.2
9 | CSCC[C@H](NC(=O)c1ccc(CN(Cc2ccccc2)Cc2cscn2)cc1-c1ccccc1C)C(=O)O | – | – | – | > 1000 | 16
10 | CSCC[C@H](NC(=O)c1cc(-c2ccc(C)cc2)c(COc2cccnc2)cc1-c1ccccc1C)C(=O)O | – | – | – | – | 370
11 | CSCC[C@H](NC(=O)c1ccc(CN(Cc2ccccc2)c2cnccn2)cc1-c1ccccc1C)C(=O)O | 900 | < 24 | 1800 | 50 | 0.8
12 | CSCC[C@H](NC(=O)c1ccc(CN(CC2CCCCC2)c2cccnc2)cc1-c1ccccc1C)C(=O)O | 100 | < 24 | 1000 | 10 | 0.1
13 | CSCC[C@H](NC(=O)c1ccc(CN(Cc2ccccc2)c2cncnc2)cc1-c1ccccc1C)C(=O)O | 20 | 30 | 10400 | 90 | 0.4
14 | CSCC[C@H](NC(=O)c1ccc(CNc2cccnc2)cc1-c1ccccc1C)C(=O)O | – | – | – | 3000 | 0.4
15 | CSCC[C@H](NC(=O)c1cc(-c2cc(Cl)cc(Cl)c2)c(COc2cccnc2)cc1-c1ccccc1C)C(=O)O | – | – | – | – | 95
16 | CSCC[C@H](NC(=O)c1ccc(COc2cccnc2)cc1-c1ccccc1C)C(=O)O | – | – | – | 400 | –
17 | CSCC[C@H](NC(=O)c1ccc(CN(Cc2cc(F)cc(F)c2)c2cccnc2)cc1-c1ccccc1C)C(=O)O | 140 | 60 | 3560 | 50 | 1.4
18 | CSCC[C@H](NC(=O)c1cc(CCc2ccccc2)c(COc2cccnc2)cc1-c1ccccc1C)C(=O)O | – | – | – | 1000 | 0.5
19 | CSCC[C@H](NC(=O)c1ccc(CN(C(=O)c2ccccc2)c2cccnc2)cc1-c1ccccc1C)C(=O)O | – | – | – | > 1000 | 53
20 | CSCC[C@H](NC(=O)c1ccc(CN(Cc2ccccc2)c2ccccc2)cc1-c1ccccc1C)C(=O)O | 600 | 48 | 1900 | 400 | 1.4
21 | CSCC[C@H](NC(=O)c1cc(CC(C)C)c(COc2cccnc2)cc1-c1ccccc1C)C(=O)O | – | – | – | > 10000 | 29
22 | CSCC[C@H](NC(=O)c1ccc(CN(Cc2ccccc2)c2cncc(F)c2)cc1-c1ccccc1C)C(=O)O | 400 | < 24 | 2400 | 30 | 0.1
23 | CSCC[C@H](NC(=O)c1cc(CC2CCCCC2)c(COc2cccnc2)cc1-c1ccccc1C)C(=O)O | – | – | – | 1000 | 12
24 | CSCC[C@H](NC(=O)c1ccc(CN(Cc2ccccc2)Cc2nccs2)cc1-c1ccccc1C)C(=O)O | – | – | – | > 1000 | 7
25 | CSCC[C@H](NC(=O)c1ccc(CN(c2cccnc2)S(=O)(=O)c2ccccc2)cc1-c1ccccc1C)C(=O)O | – | – | – | – | 7
26 | CSCC[C@H](NC(=O)c1ccc(CN(Cc2cc(F)cc(F)c2)c2ccccc2)cc1-c1ccccc1C)C(=O)O | 10800 | 114 | 14300 | 1000 | 0.4
27 | CCCCc1cc(C(=O)N[C@@H](CCSC)C(=O)O)c(-c2ccccc2C)cc1COc1cccnc1 | – | – | – | – | 11
